According to ChEMBL document CHEMBL1125458, “3-O-alkylascorbic acids as free radical quenchers. 3. Protective effect on coronary occlusion-reperfusion induced arrhythmias in anesthetized rats” (1992):

What was measured:
Rattus norvegicus [1] = assay: Effect (10 mg/kg, iv) on coronary reperfusion-induced arrhythmias was assessed in anesthetized rats.(Intervals of ventricular tachycardia (VT)+ventricular fibrillation (VF) within 600 s.; format: functional, Cardiac ventricle
Rattus norvegicus [2] = species on record: Rattus norvegicus; assay: Inhibition of lipid peroxidation in rat liver microsomes.; format: functional; set-up: concentration or dose not given beside the values; details: dose or concentration not given here
How it was run: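 Wistar rat liver microsomes (2.0 mg protein) in 83.5 mM KCl, 37.2 mM Tris-HCl pH 7.4 with 1 mM ADP, 10 µM FeCl3, 0.02 mM NADPH; compound added in DMF, tested at 10^-5 M. 37 °C, 20 min. Malondialdehyde measured by thiobarbituric acid method, A532; % inhibition, mean ± SD, n = 3–6.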

Rattus norvegicus [3] = assay: Effect (30 mg/kg, iv) on coronary reperfusion-induced arrhythmias was assessed in anesthetized rats.(Intervals of ventricular tachycardia (VT)+ventricular fibrillation (VF) within 600 s.; format: functional, Cardiac ventricle
Rattus norvegicus [4] = assay: Antiarrhythmic activity against anesthetized rats after intravenous administration; format: functional, Heart
Rattus norvegicus [5] = assay: Change in arterial blood pressure was measured at 3 mg/kg dose(iv) in anesthetized rats; format: functional, Artery
How it was run: (§1)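 Male Wistar rats, pentobarbital 60 mg/kg ip, supine. Compound suspended in saline with 1% olive oil and 1% Tween 80, injected via femoral vein. Femoral arterial pressure monitored 10 min after injection; change in mmHg, mean ± SE, n = 3–4.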

Rattus norvegicus [6] = assay: Antiarrhythmic activity against anesthetized rats after peroral administration; format: functional, Heart
How it was run: (§2)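 Male Wistar rats (350–450 g) dosed orally 1 h before occlusion, then anesthetized with pentobarbital (60 mg/kg ip) and ventilated. LAD ligated 5 min, reperfused 10 min; VT plus VF durations summed within 600 s. Mean ± SE, n = 5–10; line 2 value is the minimum effective dose.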

Rattus norvegicus [7] = assay: Effect (1 mg/kg, iv) on coronary reperfusion-induced arrhythmias was assessed in anesthetized rats.(Intervals of ventricular tachycardia (VT)+ventricular fibrillation (VF) within 600 s; format: functional, Cardiac ventricle
Rattus norvegicus [8] = assay: Change in heart rate was measured at 1 mg/kg dose(iv) in anesthetized rats; format: functional
How it was run: (§3)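 Anesthetized male Wistar rats (pentobarbital 60 mg/kg ip); compound in saline/1% olive oil/1% Tween 80 given by femoral vein. Lead II ECG recorded and heart rate read by beat-to-beat tachograph for 10 min after dosing; change in beats/min, mean ± SE, n = 3–4.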

Rattus norvegicus [9] = assay: Effect (30 mg/kg, po) on coronary reperfusion-induced arrhythmias was assessed in anesthetized rats.(Intervals of ventricular tachycardia (VT)+ventricular fibrillation (VF) within 600 s.; format: functional, Cardiac ventricle; how it was run: as §2
Rattus norvegicus [10] = assay: inhibitory activity was tested against anesthetized rats; format: functional
Rattus norvegicus [11] = assay: Change in heart rate was measured at 3 mg/kg dose(iv) in anesthetized rats; format: functional; how it was run: as §3
Rattus norvegicus [12] = assay: Change in arterial blood pressure was measured at 1 mg/kg dose(iv) in anesthetized rats; format: functional, Artery; how it was run: as §1
Rattus norvegicus [13] = assay: Effect (30 mg/kg, iv) on coronary reperfusion-induced arrhythmias was assessed in anesthetized rats. (Intervals of ventricular tachycardia (VT)+ventricular fibrillation (VF) within 600 s.; format: functional, Cardiac ventricle
Cavia porcellus [14] = species on record: Cavia porcellus; assay: Inhibitory activity against atrial rate in isolated Guinea pig right atrea at 0.3 mg/mL concentration; format: functional, Cardiac atrium
How it was run: (§4)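 Right atria from male Hartley guinea pigs (450–550 g), loaded at 0.5 g, in Tyrode's solution at 37 °C gassed with 95% O2/5% CO2. Equilibrated at least 30 min until rate stable within 5 beats/min; spontaneous rate and contractile force recorded on polygraph after compound addition.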

Cavia porcellus [15] = species on record: Cavia porcellus; assay: Inhibitory activity on atrial contractility in isolated Guinea pig right atria at 0.03 mg/mL concentration; format: functional; details: Cardiac atrium; how it was run: as §4
Cavia porcellus [16] = species on record: Cavia porcellus; assay: Inhibitory activity on atrial contractility in isolated Guinea pig right atria at 0.3 mg/mL concentration; format: functional; details: Cardiac atrium; how it was run: as §4
Cavia porcellus [17] = species on record: Cavia porcellus; assay: Inhibitory activity on atrial contractility in isolated Guinea pig right atria at 0.1 mg/mL concentration; format: functional; details: Cardiac atrium; how it was run: as §4
Cavia porcellus [18] = species on record: Cavia porcellus; assay: Inhibitory activity on atrial rate in isolated Guinea pig right atria at 0.1 mg/mL concentration; format: functional; details: Cardiac atrium
How it was run: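 Right atria from male Hartley guinea pigs (450–550 g), held under a 0.5 g load at 37 °C in Tyrode's solution gassed with 95% O2 + 5% CO2. After at least 30 min equilibration (rate stable within 5 beats/min), atrial rate and contractile force of spontaneously beating preparations were recorded on a polygraph with compound present.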

Cavia porcellus [19] = species on record: Cavia porcellus; assay: Inhibitory activity on atrial rate in isolated Guinea pig right atria at 0.03 mg/mL concentration; format: functional; details: Cardiac atrium; how it was run: as §4
Rattus norvegicus [20] = assay: Change in heart rate was measured at 0.3 mg/kg dose(iv) in anesthetized rats; format: functional; how it was run: as §3
Rattus norvegicus [21] = assay: Effect (10 mg/kg, po) on coronary reperfusion-induced arrhythmias was assessed in anesthetized rats.(Intervals of ventricular tachycardia (VT)+ventricular fibrillation (VF) within 600 s.; format: functional, Cardiac ventricle; how it was run: as §2
Rattus norvegicus [22] = assay: Change in heart rate was measured at 0.1 mg/kg dose(iv) in anesthetized rats; format: functional; how it was run: as §3
Cavia porcellus [23] = species on record: Cavia porcellus; assay: Inhibitory activity on atrial contractility in isolated Guinea pig right atrea at 0.1 mg/mL concentration; format: functional, Cardiac atrium; how it was run: as §4
Rattus norvegicus [24] = assay: Effect (100 mg/kg, po) on coronary reperfusion-induced arrhythmias was assessed in anesthetized rats.(Intervals of ventricular tachycardia (VT)+ventricular fibrillation (VF) within 600 s; format: functional, Cardiac ventricle; how it was run: as §2
Cavia porcellus [25] = species on record: Cavia porcellus; assay: Inhibitory activity on atrial contractility in isolated Guinea pig right atrea at 0.3 mg/mL concentration; format: functional, Cardiac atrium; how it was run: as §4
Rattus norvegicus [26] = assay: Change in arterial blood pressure was measured at 0.1 mg/kg dose(iv) in anesthetized rats; format: functional, Artery; how it was run: as §1
Cavia porcellus [27] = species on record: Cavia porcellus; assay: Inhibitory activity on atrial contractility in isolated Guinea pig right atrea at 0.03 mg/mL concentration; format: functional, Cardiac atrium; how it was run: as §4
Rattus norvegicus [28] = species on record: Rattus norvegicus; assay: Inhibitory effect on production of active oxygen species by rat peritoneal exudate macrophages; format: functional; set-up: concentration or dose not given beside the values
How it was run: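 Peritoneal exudate macrophages harvested 3 days after ip liquid paraffin (male Wistar rats), >90% viable. Assay: 125 mM sodium phosphate pH 6.5, 0.08 mM EDTA, 1.2 U LDH, 0.32 mM NADH, (2–3) × 10^6 cells, compound in DMF, 1 × 10^-4 M. Started with NADH.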

Cavia porcellus [29] = species on record: Cavia porcellus; assay: Inhibitory activity on atrial rate in isolated Guinea pig right atrea at 0.03 mg/mL concentration; format: functional, Cardiac atrium; how it was run: as §4
Rattus norvegicus [30] = assay: inhibitory activity was tested against anesthetized rats at 10 mg/kg; format: functional
Rattus norvegicus [31] = species on record: Rattus norvegicus; assay: Minimum effective dose of the compound; format: functional; details: read-out: MED
Rattus norvegicus [32] = assay: Effect (0.1 mg/kg, iv) on coronary reperfusion-induced arrhythmias was assessed in anesthetized rats.(Intervals of ventricular tachycardia (VT)+ventricular fibrillation (VF) within 600 s; format: functional, Cardiac ventricle
Rattus norvegicus [33] = assay: Change in arterial blood pressure was measured at 0.3 mg/kg dose(iv) in anesthetized rats; format: functional, Artery; how it was run: as §1
Rattus norvegicus [34] = assay: inhibitory activity was tested against anesthetized rats at 100 mg/kg; format: functional
Cavia porcellus [35] = species on record: Cavia porcellus; assay: Inhibitory activity on atrial rate in isolated Guinea pig right atrea at 0.3 mg/mL concentration; format: functional, Cardiac atrium; how it was run: as §4
Cavia porcellus [36] = species on record: Cavia porcellus; assay: Inhibitory activity on atrial rate in isolated Guinea pig right atrea at 0.1 mg/mL concentration; format: functional, Cardiac atrium; how it was run: as §4
Cavia porcellus [37] = species on record: Cavia porcellus; assay: Inhibitory activity on atrial contractility in isolated Guinea pig right atrea at 0.03 mg/mL concentration p<0.05; format: functional, Cardiac atrium; how it was run: as §4
Cavia porcellus [38] = species on record: Cavia porcellus; assay: Inhibitory activity on atrial contractility in isolated Guinea pig right atrea at 0.1 mg/mL concentration p<0.05; format: functional, Cardiac atrium; how it was run: as §4

With `CCCCCCCCCCCCCCCCC(=O)COC1=C(O)C(=O)OC1C(O)CO` (stereo not given) the Arrhythmias times (Rattus norvegicus [1]) was 521 and the inhibition (Rattus norvegicus [2]) was 43%.
In the case of `CCCCCCCCCCCCCCCCCCOC(=O)COC1=C(O)C(=O)OC1C(O)CO` (stereo not given), the Arrhythmias times (Rattus norvegicus [3]) is reported as 413 and the inhibition (Rattus norvegicus [2]) is reported as 30%.
With `CCCCCCCCCCCC1OCC(C2OC(O)=C(O)C2=O)O1` (stereo not given) the Efficacy (Rattus norvegicus [4]) was greater than 1 mg/kg, the Delta blood pressure (Rattus norvegicus [5]) was -30.3 mmHg and the Efficacy (Rattus norvegicus [6]) was 30 mg/kg. For the same compound, the Arrhythmias times (Rattus norvegicus [7]) was 186, the Delta heart rate (Rattus norvegicus [8]) was -10.3 beats min-1 and the Arrhythmias times (Rattus norvegicus [9]) was 420.8. For the same compound, the Inhibition (Rattus norvegicus [10]) was 19%, the inhibition (Rattus norvegicus [2]) was 89% and the Delta heart rate (Rattus norvegicus [11]) was -75 beats min-1. For the same compound, the Delta blood pressure (Rattus norvegicus [12]) was -7 mmHg.
With `CCOC1=C(O)C(=O)OC1C(O)CO` (stereo not given) the Arrhythmias times (Rattus norvegicus [13]) was 591 and the inhibition (Rattus norvegicus [2]) was 2%.
`CCCCc1ccc(C(=O)COC2=C(O)C(=O)OC2C(O)CO)cc1` (stereo not given) showed an Inhibition (Cavia porcellus [14]) of 25.6%, an inhibition at 30 µg/mL (Cavia porcellus [15]) of 36.2% and an inhibition at 300 µg/mL (Cavia porcellus [16]) of 67.1%. It also gave an Arrhythmias times (Rattus norvegicus [3]) of 325, an inhibition at 100 µg/mL (Cavia porcellus [17]) of 52.8% and an inhibition at 100 µg/mL (Cavia porcellus [18]) of 17%. For the same compound, the inhibition (Rattus norvegicus [2]) was 82% and the inhibition at 30 µg/mL (Cavia porcellus [19]) was 8.8%.
For `CCCCCCCCCCCCCCCC(=O)OCC(O)C1OC(=O)C(O)=C1OCC(C)=O` (stereo not given), the Arrhythmias times (Rattus norvegicus [1]) was 353 and the inhibition (Rattus norvegicus [2]) was 53%.
`CCCCCCCCCCCCCCCCCCOC1=C(O)[C@@H](C(O)CO)OC1=O` (stereo not given in full) was tested, and the Delta heart rate (Rattus norvegicus [20]) was -55 beats min-1, the Efficacy (Rattus norvegicus [4]) was greater than 0.1 mg/kg and the Arrhythmias times (Rattus norvegicus [21]) was 413.2. The Delta heart rate (Rattus norvegicus [22]) was -10 beats min-1, the Inhibition (Cavia porcellus [23]) was -16.7% and the Arrhythmias times (Rattus norvegicus [24]) was 39.4. It also gave an Inhibition (Cavia porcellus [25]) of -39.9%, a Delta blood pressure (Rattus norvegicus [26]) of -10 mmHg and an Efficacy (Rattus norvegicus [6]) of 10 mg/kg. The Inhibition (Cavia porcellus [27]) was -10.7%, the Inhibition (Rattus norvegicus [28]) was 87% and the Inhibition (Cavia porcellus [29]) was -1.8%. It also gave an inhibition in vivo at 10 mg/kg (Rattus norvegicus [30]) of 20%, a minimal effective dose (Rattus norvegicus [31]) of 100 mg/kg and an Arrhythmias times (Rattus norvegicus [32]) of 238. For the same compound, the inhibition (Rattus norvegicus [2]) was 88%, the Delta blood pressure (Rattus norvegicus [33]) was -35.3 mmHg and the inhibition in vivo at 100 mg/kg (Rattus norvegicus [34]) was 92%. For the same compound, the Inhibition (Cavia porcellus [35]) was -13.6% and the Inhibition (Cavia porcellus [36]) was -6%.
`CCCCCCCCCCCCCCOC1=C(O)C(=O)OC1C(O)CO` (stereo not given) gave an Inhibition (Rattus norvegicus [28]) of 40.7%, an Arrhythmias times (Rattus norvegicus [1]) of 352 and an inhibition (Rattus norvegicus [2]) of 78%.
`CCCCCCCCc1ccc(C(=O)COC2=C(O)C(=O)OC2C(O)CO)cc1` (stereo not given) was tested, and the Inhibition (Cavia porcellus [25]) was 45%, the Inhibition (Cavia porcellus [29]) was -0.4% and the Inhibition (Cavia porcellus [37]) was 15.8%. It also gave an Arrhythmias times (Rattus norvegicus [1]) of 461, an inhibition (Rattus norvegicus [2]) of 88% and an Inhibition (Cavia porcellus [38]) of 33.5%. It also gave an Inhibition (Cavia porcellus [35]) of 0.3% and an Inhibition (Cavia porcellus [36]) of -0.9%.
`CCCCCCCCC(=O)COC1=C(O)C(=O)OC1C(O)CO` (stereo not given) showed an Inhibition (Rattus norvegicus [28]) of 4.9%, an Arrhythmias times (Rattus norvegicus [1]) of 433 and an inhibition (Rattus norvegicus [2]) of 64%.
